Entries after “also recorded” stand apart in the source; their conditions may differ. Like-named read-outs stand apart in the source and are kept apart here.
How the values were obtained:
TRPM8 [1] = details: read-out: IC50 (whole-cell patch clamp); cited from earlier work
human TRPA1 = human TRPA1 (Homo sapiens, UniProt O75762); assay: FLIPR Ca2+ flux assay; type: cell-based; details: for hTRPA1% activation: normalized to Emax of AITC (300 μM); for hTRPA1% inhibition: vs EC80 of AITC (10 μM)
TRPA1 = details: read-out: TRPA1 IC50; vs the effect of 80 μM AITC; cited from earlier work
human TRPM8 = human TRPM8 (Homo sapiens, UniProt Q7Z2W7); details: cited from earlier work
Sequence of human TRPM8 (Q7Z2W7 whole entry): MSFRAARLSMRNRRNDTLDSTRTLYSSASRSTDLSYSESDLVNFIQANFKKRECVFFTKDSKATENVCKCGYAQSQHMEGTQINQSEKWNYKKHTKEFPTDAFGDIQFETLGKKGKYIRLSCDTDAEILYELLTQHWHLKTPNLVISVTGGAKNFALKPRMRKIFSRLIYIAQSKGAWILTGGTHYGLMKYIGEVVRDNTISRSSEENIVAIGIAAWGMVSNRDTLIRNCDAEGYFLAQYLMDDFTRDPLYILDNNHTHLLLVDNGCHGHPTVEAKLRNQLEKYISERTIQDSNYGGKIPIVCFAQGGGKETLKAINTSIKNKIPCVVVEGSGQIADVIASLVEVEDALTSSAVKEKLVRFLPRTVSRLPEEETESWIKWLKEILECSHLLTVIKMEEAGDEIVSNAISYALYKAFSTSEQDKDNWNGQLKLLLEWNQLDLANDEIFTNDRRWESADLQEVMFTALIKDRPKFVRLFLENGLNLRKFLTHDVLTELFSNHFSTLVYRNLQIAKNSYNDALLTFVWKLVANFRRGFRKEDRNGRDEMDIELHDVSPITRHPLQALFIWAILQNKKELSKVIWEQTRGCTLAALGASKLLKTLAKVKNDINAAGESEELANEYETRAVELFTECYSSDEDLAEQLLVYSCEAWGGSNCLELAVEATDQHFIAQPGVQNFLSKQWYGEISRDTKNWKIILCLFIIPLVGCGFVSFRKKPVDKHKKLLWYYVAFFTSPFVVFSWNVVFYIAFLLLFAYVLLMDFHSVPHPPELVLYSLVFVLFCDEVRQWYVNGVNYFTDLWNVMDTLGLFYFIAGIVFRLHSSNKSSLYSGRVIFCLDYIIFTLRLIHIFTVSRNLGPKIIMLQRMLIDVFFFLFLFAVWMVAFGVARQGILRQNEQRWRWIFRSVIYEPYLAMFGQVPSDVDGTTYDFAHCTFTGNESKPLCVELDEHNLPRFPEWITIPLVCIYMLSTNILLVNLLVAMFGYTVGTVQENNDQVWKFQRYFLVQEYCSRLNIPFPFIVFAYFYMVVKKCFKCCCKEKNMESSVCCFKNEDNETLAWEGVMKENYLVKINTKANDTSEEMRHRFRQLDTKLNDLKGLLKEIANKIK

[2] = Metabolic stability in mouse liver microsomes; type: in vitro ADME; details: male, CD-1, mouse
human TRPM8 (hTRPM8) = human TRPM8 (hTRPM8) (Homo sapiens, UniProt Q7Z2W7); type: cell-based
Sequence of human TRPM8 (hTRPM8) (Q7Z2W7 whole entry): as above

human TRPV1 = human TRPV1 (Homo sapiens, UniProt Q8NER1); assay: FLIPR Ca2+ flux assay; type: cell-based; details: for hTRPV1% activation: normalized to Emax of capsaicin (3 μM); for hTRPV1% inhibition: vs EC80 of capsaicin (0.1 μM)
Sequence of human TRPV1 (Q8NER1 whole entry): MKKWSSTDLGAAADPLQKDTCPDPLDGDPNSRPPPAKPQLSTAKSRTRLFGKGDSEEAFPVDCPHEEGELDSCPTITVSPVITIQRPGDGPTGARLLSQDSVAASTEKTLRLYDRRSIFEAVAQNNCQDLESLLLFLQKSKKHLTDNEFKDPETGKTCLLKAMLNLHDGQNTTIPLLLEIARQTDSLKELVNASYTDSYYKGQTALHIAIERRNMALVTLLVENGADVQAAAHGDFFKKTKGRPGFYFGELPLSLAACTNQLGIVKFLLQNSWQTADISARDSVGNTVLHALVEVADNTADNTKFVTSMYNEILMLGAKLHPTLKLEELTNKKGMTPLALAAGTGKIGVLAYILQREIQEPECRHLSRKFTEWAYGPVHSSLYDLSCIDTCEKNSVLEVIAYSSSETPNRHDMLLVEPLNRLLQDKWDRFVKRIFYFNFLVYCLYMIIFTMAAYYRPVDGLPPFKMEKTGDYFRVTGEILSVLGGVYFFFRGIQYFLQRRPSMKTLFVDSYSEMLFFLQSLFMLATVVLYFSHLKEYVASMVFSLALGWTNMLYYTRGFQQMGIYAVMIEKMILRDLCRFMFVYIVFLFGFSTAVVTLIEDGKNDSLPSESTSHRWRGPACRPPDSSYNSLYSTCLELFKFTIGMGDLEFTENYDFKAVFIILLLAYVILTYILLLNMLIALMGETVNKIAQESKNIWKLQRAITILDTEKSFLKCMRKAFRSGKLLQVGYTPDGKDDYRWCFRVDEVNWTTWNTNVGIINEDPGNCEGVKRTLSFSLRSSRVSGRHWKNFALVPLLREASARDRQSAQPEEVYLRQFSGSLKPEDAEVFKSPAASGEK

[3] = tested on: icilin-induced WDS in mice; assay: Wet dog shakes; type: in vivo
[4] = tested on: Oxaliplatin (OXP)-induced cold allodynia in C57 mice; assay: Oxaliplatin-induced cold allodynia, acetone test; type: in vivo
In short: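 Male C57 mice received oxaliplatin (6 mg/kg) on days 1, 3 and 5, with saline and 5% mannitol given i.p., and were tested on day 7. Test compound (DMSO stock diluted in saline, 0.1–1 μg) was injected once into the right hind paw plantar surface. After about 30 min habituation on mesh, acetone-drop cold responses were followed over time. Mean ± SEM, n = 6; one-way ANOVA, Dunnett's.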

TRPM8 [5] = details: read-out: EC50 previously reported; CHO cells / mouse TRPM8; cited from earlier work
[6] = after single administration of 0.1 and 1 μg

Sequence of human TRPA1 (O75762 whole entry): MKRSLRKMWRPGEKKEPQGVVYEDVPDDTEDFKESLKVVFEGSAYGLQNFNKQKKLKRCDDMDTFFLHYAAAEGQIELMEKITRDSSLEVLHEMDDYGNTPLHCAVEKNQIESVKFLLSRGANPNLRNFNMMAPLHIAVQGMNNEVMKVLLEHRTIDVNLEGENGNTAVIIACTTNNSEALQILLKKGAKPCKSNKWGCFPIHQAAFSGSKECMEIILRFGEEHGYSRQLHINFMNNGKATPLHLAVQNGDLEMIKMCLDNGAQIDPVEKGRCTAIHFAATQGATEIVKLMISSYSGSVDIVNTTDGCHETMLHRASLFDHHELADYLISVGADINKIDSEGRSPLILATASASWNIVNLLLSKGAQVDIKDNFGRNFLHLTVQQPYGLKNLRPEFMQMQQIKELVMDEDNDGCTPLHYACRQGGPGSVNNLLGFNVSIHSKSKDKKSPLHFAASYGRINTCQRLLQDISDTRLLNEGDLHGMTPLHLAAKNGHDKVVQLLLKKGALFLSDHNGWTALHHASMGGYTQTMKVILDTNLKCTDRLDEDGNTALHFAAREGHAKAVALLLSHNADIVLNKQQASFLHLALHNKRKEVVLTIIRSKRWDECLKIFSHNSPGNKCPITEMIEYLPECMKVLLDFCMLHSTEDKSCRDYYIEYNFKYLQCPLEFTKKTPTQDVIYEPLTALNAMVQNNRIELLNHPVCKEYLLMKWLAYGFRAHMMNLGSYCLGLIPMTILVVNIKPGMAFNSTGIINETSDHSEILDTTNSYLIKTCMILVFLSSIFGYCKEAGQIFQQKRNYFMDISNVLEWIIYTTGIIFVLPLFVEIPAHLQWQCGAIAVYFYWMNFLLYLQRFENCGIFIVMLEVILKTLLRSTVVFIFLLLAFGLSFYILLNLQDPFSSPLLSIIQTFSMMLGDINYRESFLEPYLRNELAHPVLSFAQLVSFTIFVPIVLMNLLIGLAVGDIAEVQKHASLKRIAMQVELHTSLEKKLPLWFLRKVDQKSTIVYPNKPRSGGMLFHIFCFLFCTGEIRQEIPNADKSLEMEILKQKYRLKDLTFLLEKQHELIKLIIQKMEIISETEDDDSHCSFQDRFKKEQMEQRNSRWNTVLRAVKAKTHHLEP

In the case of COc1cc(CN(CCN)C(=O)OC(C)c2ccccc2)ccc1OCc1ccccc1 (centres unmarked) [PBMC], the IC50 (TRPM8 [1]) is given as 0.4 to 0.6 nM.
In the case of Cl.Cl.Cl.Cl.Cl.Cl.N.N.N.N.N.N.N.N.N.N.N.N.N.N.[O-2].[O-2].[Ru+3].[Ru+3].[Ru+4] [ruthenium red, reference compound], the IC50 (human TRPA1; read-out: TRPA1 IC50, vs AITC (10 μM)-activated [Ca2+]i release) is listed as 162 ± 33 nM and the IC50 (TRPA1) is listed as 29 ± 6 nM.
For C[C@H](c1ccc(F)cc1)N(Cc1cccc(C(=O)O)c1)C(=O)c1cnc2ccccc2c1 [PF-05105679], the IC50 (human TRPM8; read-out: human TRPM8 IC50, WS-12-mediated activation) is listed as 181 ± 7.21 nM and the IC50 (human TRPM8; read-out: human TRPM8 IC50, voltage-mediated activation) is listed as 103 ± 29.4 nM.
Work on C[C@]12CC[C@H]3[C@@H](CCC4=CC(=O)CC[C@@]43C)[C@@H]1CC[C@@H]2O [testosterone, reference compound] yielded a microsomal CLint ([2]; microsomes) of 372 µL/min/mg.
In the case of O=C(NC1CCC2(CCCC2)CC1)c1ccc(-c2ccccc2)cc1 [Compound 14, N-(Spiro[4.5]decan-8-yl)-[1,1′-biphenyl]-4-carboxamide], the “effect on menthol-evoked TRPM8-mediated Ca2+ entry” value (human TRPM8 (hTRPM8); 3 nM compound vs maximal (100 μM) menthol) is reported as “significantly (P < 0.01) reduce”, the “effect on icilin-induced Ca2+ influx at higher concentrations” value (human TRPM8 (hTRPM8); icilin 500 nM) is reported as “nearly abolishes” and the hTRPA1% activation (human TRPA1; concn tested 3 nM) is reported as −0.8 ± 0.4%. The hTRPA1% activation (human TRPA1; concn tested 30 nM) was 0.1 ± 1.2%, the hTRPV1% activation (human TRPV1; concn tested 3 nM) was 1 ± 1% and the hTRPV1% activation (human TRPV1; concn tested 30 nM) was 1 ± 2%. The microsomal CLint at 1 μM ([2]; liver microsomes) was 45.5 µL/min/mg, the “inhibition of WDS at the highest dose” value ([3]; 50 mg/kg s.c., compared with gabapentin 25 mg/kg s.c.) was “efficacy comparable to that observed with a standard analgesic dose of gabapentin” and the “effect on icilin-triggered wet dog shakes” value ([3]; 1, 30 and 50 mg/kg s.c. 30 min before icilin 10 mg/kg i.p., WDS counted over 30 min, n = 6) was “dose-dependently blocks; also recorded: marked, dose-dependent antinociceptive behavior”. For the same compound, the “effect on OXP effects at 60 min” value ([4]; 60 min after administration) was “significantly suppresses OXP effects”, the “time at which attenuated cold allodynia is evident” value [4, 6] was 15 min and the “time of maximum inhibition of cold allodynia” value [4, 6] was 30 min.
For O=C(O)c1ccc(S(=O)(=O)N(Cc2ccc(OC(F)(F)F)cc2)c2ncc(C(F)(F)F)cc2Cl)cc1 [RQ-00203078], the IC50 (human TRPM8; read-out: reported potency at hTRPM8) is listed as less than 10 nM.
For O=C(N[C@H]1CC[C@@H]2CCCC[C@@H]2C1)c1ccc(-c2ccccc2)cc1 (racemic) [Compound 12, N-((2SR,9RS,10SR)-Decahydronaphthalen-2-yl)-[1,1′-biphenyl]-4-carboxamide], the “higher potency than the diastereomeric mixture (10)” value (human TRPM8 (hTRPM8); ratio of IC50 values) was 4 fold, the hTRPA1% activation (human TRPA1; concn tested 3 nM) was −2.3 ± 1.0% and the hTRPA1% inhibition (human TRPA1; concn tested 3 nM) was −0.3 ± 3%. The hTRPA1% activation (human TRPA1; concn tested 30 nM) was −2.1 ± 0.5%, the hTRPA1% inhibition (human TRPA1; concn tested 30 nM) was 5 ± 9% and the hTRPV1% activation (human TRPV1; concn tested 3 nM) was 2 ± 1%. The hTRPV1% inhibition (human TRPV1; concn tested 3 nM) was −12 ± 3%, the hTRPV1% activation (human TRPV1; concn tested 30 nM) was 3 ± 1% and the hTRPV1% inhibition (human TRPV1; concn tested 30 nM) was 1.0 ± 2%.
For O=C1NC(c2cccc([N+](=O)[O-])c2)=CCN1c1ccccc1O [icilin, 3-(2-hydroxyphenyl)-6-(3-nitrophenyl)-3,4-dihydropyrimidin-2(1H)-one], the EC50 (TRPM8 [5]) is given as 120 to 200 nM.
In the case of O=C(NC1CCC2(CCCCC2)CC1)c1ccc(-c2ccccc2)cc1 [Compound 13, N-(Spiro[5.5]undecan-3-yl)-[1,1′-biphenyl]-4-carboxamide], the hTRPA1% activation (human TRPA1; concn tested 100 nM) is reported as 0.2 ± 0.5%, the hTRPA1% activation (human TRPA1; concn tested 1 μM) is reported as −0.2 ± 1.1% and the hTRPV1% activation (human TRPV1; concn tested 100 nM) is reported as −1.0 ± 0.4%. For the same compound, the hTRPV1% activation (human TRPV1; concn tested 1 μM) was 0.7 ± 0.2%.
For O=C(NC1CCc2ccccc2C1)c1ccc(-c2ccccc2)cc1 (centres unmarked) [Compound 11, N-(1,2,3,4-Tetrahydronaphthalen-2-yl)-[1,1′-biphenyl]-4-carbox-amide], the “decrease of hTRPM8 potency (vs 10)” value (human TRPM8 (hTRPM8); ratio of IC50 values) was 9 fold, the hTRPA1% activation (human TRPA1; concn tested 100 nM) was −0.1 ± 0.5% and the hTRPA1% inhibition (human TRPA1; concn tested 100 nM) was 3 ± 6%. It also gave a hTRPA1% activation (human TRPA1; concn tested 1 μM) of −0.8 ± 0.6%, a hTRPA1% inhibition (human TRPA1; concn tested 1 μM) of 4 ± 1% and a hTRPV1% activation (human TRPV1; concn tested 100 nM) of −1.8 ± 0.9%. For the same compound, the hTRPV1% inhibition (human TRPV1; concn tested 100 nM) was −3.1 ± 0.6%, the hTRPV1% activation (human TRPV1; concn tested 1 μM) was −0.7 ± 1.5% and the hTRPV1% inhibition (human TRPV1; concn tested 1 μM) was 13 ± 3%.
For O=C(NC12CC3CC(CC(C3)C1)C2)c1ccc(-c2ccccc2)cc1 [Compound 15, N-(Adamantan-1-yl)-[1,1′-biphenyl]-4-carboxamide], the hTRPA1% activation (human TRPA1; concn tested 30 nM) was −2.6 ± 0.5%, the hTRPA1% activation (human TRPA1; concn tested 300 nM) was −1.5 ± 0.4% and the hTRPV1% activation (human TRPV1; concn tested 30 nM) was 1.0 ± 0.2%. The hTRPV1% activation (human TRPV1; concn tested 300 nM) was 1 ± 2%.
With CC1CCC(C(C)C)C(NC(=O)c2ccc(-c3ccccc3)cc2)C1 (centres unmarked) [Compound 2, N-(2-Isopropyl-5-methylcyclohexyl)-[1,1′-biphenyl]-4-carboxamide] the “increase of hTRPM8 activity relative to 1” value (human TRPM8 (hTRPM8); ratio of IC50 values) was 30 fold.
For O=C(NC1CCC2CCCCC2C1)c1ccc(-c2ccccc2)cc1 (centres unmarked) [Compound 10, N-(Decahydronaphthalen-2-yl)-[1,1′-biphenyl]-4-carboxamide], the “enhancement of TRPM8 potency relative to 8” value (human TRPM8 (hTRPM8); ratio of IC50 values) was 3500 fold, the “higher potency than cycloheptyl 5 and cyclooctyl 7” value (human TRPM8 (hTRPM8); ratio of IC50 values) was 10 fold and the hTRPA1% activation (human TRPA1; concn tested 10 nM) was 0.2 ± 0.4%. For the same compound, the hTRPA1% activation (human TRPA1; concn tested 100 nM) was −1.1 ± 0.2%, the inhibition at 0.1 µM (human TRPV1; HEK293, read-out: hTRPV1% inhibition) was 2 ± 3% and the hTRPV1% activation (human TRPV1; concn tested 10 nM) was 2.4 ± 0.8%. The hTRPV1% activation (human TRPV1; concn tested 100 nM) was 2.3 ± 0.9%.
In the case of O=C(NC1CCCc2ccccc21)c1ccc(-c2ccccc2)cc1 (centres unmarked) [Compound 9, N-(1,2,3,4-Tetrahydronaphthalen-1-yl)-[1,1′-biphenyl]-4-carbox-amide], the “loss of potency vs 8” value (human TRPM8 (hTRPM8); ratio of IC50 values) is reported as 3 fold.
For O=C(NC1CCCCCCC1)c1ccc(-c2ccccc2)cc1 [Compound 7, N-Cyclooctyl-[1,1′-biphenyl]-4-carboxamide], the “improvement of hTRPM8 potency relative to 2” value (human TRPM8 (hTRPM8); ratio of IC50 values) was 8–9 fold, the hTRPA1% activation (human TRPA1; concn tested 100 nM) was −1.0 ± 0.1% and the hTRPA1% activation (human TRPA1; concn tested 1 μM) was −1.5 ± 0.9%. It also gave a hTRPV1% activation (human TRPV1; concn tested 100 nM) of −1.9 ± 0.7% and a hTRPV1% activation (human TRPV1; concn tested 1 μM) of −3.2 ± 0.6%.
With O=C(NC1CCCCCC1)c1ccc(-c2ccccc2)cc1 [Compound 5, N-Cycloheptyl-[1,1′-biphenyl]-4-Carboxamide] the “improvement of hTRPM8 potency relative to 2” value (human TRPM8 (hTRPM8); ratio of IC50 values) was 8–9 fold, the hTRPA1% activation (human TRPA1; concn tested 100 nM) was 0.1 ± 0.7% and the hTRPA1% activation (human TRPA1; concn tested 1 μM) was 0.8 ± 0.5%. For the same compound, the hTRPV1% activation (human TRPV1; concn tested 100 nM) was 0.0 ± 1.0% and the hTRPV1% activation (human TRPV1; concn tested 1 μM) was 0.6 ± 1.5%.

From paper PMC7153518 (ACS chemical neuroscience, 2020)
